Laboratory results published in publication PMC5746459 (Journal of medicinal chemistry, 2017).
Entries after “also recorded” stand apart in the source; their conditions may differ. Counter-ions that a name gives are not always drawn.

Assays:
[1] = tested on: Swiss Webster mice; test: Drug discrimination, mice trained to discriminate cocaine from saline; assay type: in vivo, mouse; conditions: for overall group response rate, % of control performance: mice, drug discrimination sessions, all doses tested
[2] = Phase I metabolic stability in mouse liver microsomes; assay type: in vitro ADME; conditions: mouse liver microsomes with and without NADPH
Summary of the method: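 Test compound at 10 uM final was incubated in triplicate with 0.5 mg/mL mouse liver microsomes in 100 mM potassium phosphate, pH 7.4. The NADPH regenerating system contained 1.3 mM NADPH, 3.3 mM glucose 6-phosphate, 3.3 mM MgCl2, 0.4 U/mL glucose-6-phosphate dehydrogenase and sodium citrate. Reactions were started by adding microsomes, with cofactor-free controls. Percent remaining over time was measured by LC/MS/MS; mean ± S.E.M., n=3 per time point.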

[3] = tested on: Swiss Webster mice; test: Locomotor activity in mice; assay type: in vivo, mouse; conditions: i.p., 1 h session; for effect on locomotor activity: cocaine 5–40 mg/kg, 10a 3–56 mg/kg
[4] = target: human DAT (hDAT) WT (Homo sapiens, UniProt Q01959); test: [3H]DA uptake inhibition in COS7 cells transiently expressing DAT WT; assay type: cell-based
human DAT (hDAT) WT, sequence (Q01959 whole entry): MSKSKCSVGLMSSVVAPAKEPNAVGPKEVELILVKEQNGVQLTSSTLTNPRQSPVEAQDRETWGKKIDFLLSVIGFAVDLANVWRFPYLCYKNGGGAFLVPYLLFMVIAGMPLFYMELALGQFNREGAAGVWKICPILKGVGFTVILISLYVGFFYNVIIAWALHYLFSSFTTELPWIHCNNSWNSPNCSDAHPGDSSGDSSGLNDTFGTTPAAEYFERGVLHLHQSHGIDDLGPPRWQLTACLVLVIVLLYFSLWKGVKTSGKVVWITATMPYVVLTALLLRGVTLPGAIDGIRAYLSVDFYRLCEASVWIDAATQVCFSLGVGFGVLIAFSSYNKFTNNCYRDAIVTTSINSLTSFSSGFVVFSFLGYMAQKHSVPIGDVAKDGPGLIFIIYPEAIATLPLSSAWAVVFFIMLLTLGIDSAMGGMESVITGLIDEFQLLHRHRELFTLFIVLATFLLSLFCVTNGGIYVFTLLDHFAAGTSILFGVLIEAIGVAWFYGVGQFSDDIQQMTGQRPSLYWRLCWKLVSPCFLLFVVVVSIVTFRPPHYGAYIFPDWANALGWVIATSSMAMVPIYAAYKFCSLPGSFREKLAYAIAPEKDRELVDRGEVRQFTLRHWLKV

[5] = tested on: mice; conditions: previous studies; cited from earlier work

In the case of `CN(C)CCN1C2CCC1CC(OC(c1ccc(F)cc1)c1ccc(F)cc1)C2` (stereo not shown) [10a, 2-(3-(bis(4-fluorophenyl)methoxy)-8-azabicyclo[3.2.1]octan-8-yl)-N,N-dimethylethanamine Oxalate], the “substitution for cocaine discriminative stimulus” value ([1]; mice trained with cocaine 10 mg/kg vs saline, 5 or 30 min pretreatment) is reported as “failed to substitute for cocaine; also recorded: did not generalize to the cocaine discriminative stimulus”, the “overall group response rate, % of control performance” value [1] is reported as ≥ 50% and the “Phase I metabolic stability” value [2] is reported as “complete stability under all conditions”. The “effect on locomotor activity” value [3] was “None of the doses of 10a significantly increased activity counts more than vehicle; also recorded: failed to produce a significant increase in locomotor activity; also recorded: did not significantly increase locomotor activity” and the “DA uptake inhibition potency relative to cocaine (times higher)” value [4] was > 4.
With `CN(C)CCN1C2CCC1CC(NC(c1ccc(F)cc1)c1ccc(F)cc1)C2` (stereo not shown) [10b, N-(Bis(4-fluorophenyl)methyl)-8-(2-(dimethylamino)ethyl)-8-azabicyclo[3.2.1]octan-3-amine Oxalate] the “DA uptake inhibition potency relative to cocaine (times higher)” value [4] was > 4.
`NCCc1ccc(O)c(O)c1` [Dopamine, reference compound] gave a Km ([4]; read-out: DAT WT, Dopamine (kM), [3H]DA uptake, COS7 cells transiently expressing DAT WT, mean [s.e.m. interval]) of 0.999 µM.
With `CN1[C@H]2CC[C@@H]1[C@@H](c1cc(-c3ccccc3)no1)[C@H](OC(c1ccc(F)cc1)c1ccc(F)cc1)C2` [S-(+)-19a, S-(+)-2β-(3-Phenylisoxazol-5-yl)-3α-[bis(4-fluorophenyl)methoxy]tropane] the Ki ([4]; read-out: DAT WT Ki, [3H]DA uptake inhibition, COS7 cells transiently expressing DAT WT, mean [s.e.m. interval]) was 212 nM.
With `COC(=O)[C@H]1[C@@H](OC(=O)c2ccccc2)C[C@@H]2CC[C@H]1N2C` [compound 1, cocaine, reference compound] the “overall group response rate, % of control performance” value [1] was ≥ 50%, the “maximum locomotor activity, % of activity counts compared to vehicle” value ([3]; 20 and 40 mg/kg) was “≈ 300%” and the “effect on locomotor activity” value [3] was “dose-dependently increased locomotion”.
In the case of `Cc1ccc(C2CC3CCC(C2c2cc(-c4ccc(Cl)cc4)no2)N3C)cc1` (stereo not shown) [compound 5], the “stimulation of locomotor activity” value [5] is given as “fails to stimulate locomotor activity in mice”.
In the case of `Cc1ccc(-c2cc(C3C(c4ccc(Cl)cc4)CC4CCC3N4C)on2)cc1` (stereo not shown) [compound 6], the “stimulation of locomotor activity” value [5] is listed as “does stimulate locomotion”.
